Assay outcomes (PubChem BioAssay)
A selection: hits, their analogues and other compounds. The true share with any hit is near 1.9%.
CHRM5 antagonist – blocks acetylcholine activation of human M5 receptor. P08912. CHO-hM5 cells, Fluo-8 calcium fluorescence, ACh EC80. inhibition, % at 3 µM. actives 0.59% (n = 360,000);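 active means inhibition above a per-plate cutoff, the mean of that plate's test compounds plus 3 SD, cut at about 27% in these data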;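 further: 0% = acetylcholine EC80 with DMSO and 100% = DMSO without agonist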
M4 antag – CHRM4 antagonism in calcium assay; P08173; CHO-hM4 cells, ACh EC80, Fluo-8 calcium fluorescence; inhibition, % at 3 µM; actives 0.73% (n = 360,000);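 active means inhibition above its plate's cutoff, the mean inhibition of sample wells plus 3 SD, cut at about 27% in these data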;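 further: 0% = acetylcholine EC80 with DMSO and 100% = DMSO without agonist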
Target sequence (P08173 whole entry, looked up): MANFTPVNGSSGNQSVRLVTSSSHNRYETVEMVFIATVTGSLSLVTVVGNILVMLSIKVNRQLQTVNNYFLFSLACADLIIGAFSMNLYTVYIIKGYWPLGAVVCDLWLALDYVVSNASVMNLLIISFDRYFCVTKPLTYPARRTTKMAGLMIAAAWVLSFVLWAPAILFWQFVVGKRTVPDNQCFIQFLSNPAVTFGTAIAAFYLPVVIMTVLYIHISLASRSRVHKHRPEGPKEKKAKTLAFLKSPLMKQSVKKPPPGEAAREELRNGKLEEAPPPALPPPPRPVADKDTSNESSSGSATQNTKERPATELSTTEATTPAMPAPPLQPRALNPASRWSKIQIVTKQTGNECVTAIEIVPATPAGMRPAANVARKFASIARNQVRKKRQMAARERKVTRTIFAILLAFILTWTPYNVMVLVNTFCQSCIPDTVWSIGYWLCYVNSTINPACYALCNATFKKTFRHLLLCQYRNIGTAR
CHRM5 agonist – CHRM5 agonism in calcium assay | actives 0.19% (n = 360,000) | activation, % at 3 µM | P08912 | AID 624037 | CHO-K1 hM5 cells, Fluo-8 calcium fluorescence; 0% DMSO wells, 100% maximal acetylcholine response;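 active means activation above the run's mean over test compounds plus 3 SD, cut at about 23% in these data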;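 further: signal is peak over basal fluorescence ratio across the kinetic read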
M4 ag – agonists of human muscarinic M4 receptor (CHRM4); activation, % at 3 µM; CHO-K1 hM4/Gqi5, Fluo-8 calcium fluorescence; vehicle 0%, full acetylcholine response 100%; P08173; actives 0.14% (n = 360,000);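 active means activation above the run mean over all test wells plus 3 SD, cut at about 32% in these data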;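 further: peak over basal fluorescence ratio per well then scaled between controls; 0% = DMSO wells and 100% = acetylcholine at EC100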
M5 PAM – potentiates acetylcholine response at human M5 receptor. P08912. CHO-K1 hM5, Fluo-8 calcium, ACh EC20 PAM; 0% = ACh EC20, 100% = ACh EC100. activation, % at 3 µM. actives 0.3% (n = 360,000). AID 624038;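 active means activation above the run cutoff, the mean activation of all test compounds plus 3 SD, cut at about 18% in these data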
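Measured by: Fluo-8 calcium fluorescence; material: human M5 receptor in CHO-K1 cells; schedule: Post-acetylcholine fluorescence recording 140 s; benchmarks: low control EC20 acetylcholine (0%), high control EC100 acetylcholine (100%); read-out: Max/basal fluorescence ratio as % of EC20–EC100 ACh window; compound: single dose, 3 µM nominal final test concentration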
M4 PAM – CHRM4 positive allosteric modulation. activation, % at 3 µM. AID 624126. CHO-K1 hM4/Gqi5, Fluo-8 calcium fluorescence, ACh EC20; 0% = ACh EC20, 100% = maximal ACh. actives 0.4% (n = 360,000). P08173;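 active means activation above its plate's cutoff, the mean activation of sample wells plus 3 SD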
Numbers without * were called inactive.

SMILES	CHRM5 antagonist	M4 antag	CHRM5 agonist	M4 ag	M5 PAM	M4 PAM
COc1cc(CNc2ncnc3c2ncn3[C@H]2CN(Cc3ccccc3)C[C@@H](COC(C)=O)O2)cc(OC)c1OC	3	-4	-2	3	5	5
COc1ccc(NC2=CC(c3cccc(OC)c3)N(c3ccc(OC)cc3)C2=O)cc1 (stereo not given)	50*	24	7	2	-8	0
C/C(=N/OC(=O)c1c(-c2c(Cl)cccc2Cl)noc1C)c1cnccn1	17	24	-17	1	-33	-25
COC(=O)c1ccc2nc(-c3ccc(F)cc3)c(Cc3cccc(F)c3)n2c1	36*	6	-5	4	-24	-10
CC(=O)c1ccc(NS(=O)(=O)c2cccc(C(=O)Nc3ccccc3C(=O)O)c2)cc1	-7	-21	6	-1	11	14*
O=C(COC(=O)c1ccc(Cl)nc1)NC1CCCCCC1	2	-1	0	0	0	26*
Cc1ccc(S(=O)(=O)N2c3ccccc3OCC2C(C)(C)C)cc1 (stereo not given)	-12	-4	12	-1	21*	-3
Cc1noc(C)c1S(=O)(=O)NCCN1CCN(c2ccccc2)CC1	-5	-12	-4	4	4	17*
CCNC(=O)CC1C(=O)N(c2ccccc2)C(=O)N1CCC(C)C (stereo not given)	8	-4	-2	0	5	25*
CC(C)Oc1cccc(C(=O)NC(=S)Nc2ccc(N3CCN(C)CC3)cc2)c1	15	39*	-19	7	-36	-54
Cc1nc(N)sc1-c1csc(Nc2ccccn2)n1	0	28*	0	0	2	1
Clc1ccc(-c2nnc3c4ccccc4nc(N4CCOCC4)n23)cc1Cl	6	-3	1	9	-10	-10
Cc1nn(-c2ccccc2)c(C)c1C(=O)OCC(=O)Nc1ccccc1C(F)(F)F	-3	-2	-3	-3	-5	23*
CC1CN(C(=O)N(C)C)CCN1C(=O)N(C)C (stereo not given)	7	31*	-2	0	-4	13
O=C(Oc1ccc2cccc(OC(=O)N3CCOCC3)c2c1)N1CCOCC1	2	-2	1	1	19*	1
O=C1CCCN1CCCNCC(O)c1ccccc1 (stereo not given)	12	-6	-2	1	2	5
CCOC(=O)c1c(NC(=O)COC)sc(C)c1C	-1	-4	2	-2	6	2
CC(=O)NCCC(=O)NCc1ccc(F)cc1	-12	1	1	1	-9	22*
O=C(NCc1cccc(Cl)c1)C1Cc2c(-c3ccccc3Oc3ccccc3)ccnc2O1 (stereo not given)	-2	-10	1	1	2	5
CCOC(=O)N1CCC(NC(=S)Nc2ccc3nc(N4CCN(CC)CC4)cc(C)c3c2)CC1	3	37*	0	-2	1	-31
Cc1ccc(S(=O)(=O)NNC(=O)C2CCN(Cc3ccccc3)CC2)cc1	53*	41*	-5	1	-18	-30
CCOC(=O)c1ccc(N(C(=O)c2cnccn2)C(C(=O)NC2CCCCC2)c2cn(C)nc2C)cc1 (stereo not given)	-1	12	-1	0	3	-3
COc1ccc(Oc2c(C)oc3c(CN(C)C)c(O)ccc3c2=O)cc1	2	44*	-8	1	-16	-17
O=C(O)c1cc([N+](=O)[O-])ccc1NCCCc1ccccc1	6	-1	35*	4	-15	2
COC(=O)c1ccc2nc(-c3cccc(Cl)c3)c(Cc3ccsc3)n2c1	-14	-7	-1	-1	9	1
CC(=O)Nc1ccc(CN2CCN(C3CCCCC3)C(CCO)C2)cc1 (stereo not given)	7	15	-14	0	-4	-35
CN(C)CC/C=C1/c2cc(F)ccc2CSc2ccc(F)cc21	98*	84*	-7	1	-20	-37
